A selection: hits, their analogues and other compounds. The true share with any hit is near 2.9%.
ATG4B inh: blocks human ATG4B protease cleavage of LC3 substrate; ATG4B cleavage of LC3-PLA2, NBD-HPC fluorescence, 1 h; 0.51% of 340,000 active; AID 504462; inhibition, % at 8.33 µM; in the data active means inhibition above about 40%
MEKK2 WT-MEK5: raises or lowers MEK5 binding to wildtype human MEKK2 PB1 domain; binding response (% of control), % at 10 µM; bead flow cytometry, Alexa488-MEK5 binding to MEKK2 WT; actives lie on both sides; Q9Y2U5; 1.1% of 290,000 active; in the data active means binding response below about 67% or above about 130%; inconclusive means no clear call, values can overlap the other calls; inactive means in between
Beta2AR agonist: human beta-2 adrenergic receptor agonism by FAP; P07550; Am2.2-beta2AR cells, FAP receptor internalization, flow cytometry; response, % (no concentration beside the values); 0.43% of 340,000 active; AID 504454;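 active means response above a set limit, near 3 SD of response in nonfluorescent compounds, cut at about 42% in these data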
Target sequence (P07550 whole entry, looked up): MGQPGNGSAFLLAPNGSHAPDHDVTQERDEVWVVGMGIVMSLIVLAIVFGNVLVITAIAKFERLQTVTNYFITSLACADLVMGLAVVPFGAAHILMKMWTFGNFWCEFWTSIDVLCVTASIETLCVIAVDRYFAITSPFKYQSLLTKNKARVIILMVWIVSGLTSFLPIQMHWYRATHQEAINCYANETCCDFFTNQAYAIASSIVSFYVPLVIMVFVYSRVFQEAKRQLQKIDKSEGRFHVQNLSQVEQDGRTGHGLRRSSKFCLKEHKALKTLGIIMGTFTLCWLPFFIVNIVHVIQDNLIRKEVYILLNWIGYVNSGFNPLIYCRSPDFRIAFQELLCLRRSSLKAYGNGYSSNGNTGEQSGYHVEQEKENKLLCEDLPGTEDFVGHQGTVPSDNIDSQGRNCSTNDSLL
Dynein cargo inh: dynein cargo transport inhibition; 3617.4 mouse cells, GR-EGFP nuclear translocation imaging; test concentration mostly 20 µM; stimulated with dexamethasone, 1 µM; hits give low values; 0.47% of 220,000 active; z-score, hits read low; AID 1381;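 active means plate z-score of nuclear minus cytoplasmic receptor signal below a set negative limit, without overly bright fluorescence or cell loss, cut at about -3.5 in these data, passing the limit was not always enough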;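 further: z-score of nuclear minus cytoplasmic ring GR-EGFP intensity difference per well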
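Also added – dexamethasone, 1.0 µM final · Buffer or medium – tet-free, stripped-serum medium · Schedule – induction 48 h, compound 1 h, agonist 30 min · Detection – formaldehyde fixation, Hoechst nuclear stain, 10x automated fluorescence imaging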
MEKK2mut PB1 HTS: signal of MEK5 binding to mutant human MEKK2 PB1 domain | AID 1530 | percent response, % at 10 µM | bead flow cytometry, Alexa488-MEK5 binding to MEKK2 mutant | 0.35% of 290,000 active; in the data active means percent response above about 24%, passing the limit was not always enough
MEKK3 PB1 HTS: raises or lowers MEK5 binding to the human MEKK3 PB1 domain | Q99759 | bead-based flow cytometry, Alexa488-MEK5 binding to MEKK3; actives lie on both sides; 0 = blocked by unlabeled MEK5, 100 = vehicle | binding response (% of control), % at 10 µM | 1.4% of 290,000 active | AID 1529;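 active means binding response more than 3 SD above or below the average of its plate-row segment, actives on both sides; inconclusive means wells at one plate position flagged as instrument error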;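 further: Alexa488 bead fluorescence after subtracting the streptavidin-only scavenger bead signal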
ATG4B confirm: ATG4B (human) inhibition, single-dose confirmed. shares compounds with ATG4B inh. ATG4B protease fluorescent substrate cleavage assay. inhibition, % at 8.33 µM. 92% of 320 active. AID 504757; in the data active means inhibition above about 39%
PLA2 ctr: inhibits human PLA2, flagging false ATG4B inhibitors; shares compounds with ATG4B inh; purified PLA2, NBD-C6-HPC fluorescence, 45 min; inhibition, % at 8.33 µM; 66% of 1,600 active; AID 588402; in the data active means inhibition above about 50%
* = called active by the depositor; ? = inconclusive; . = no result given.

SMILES | ATG4B inh | MEKK2 WT-MEK5 | Beta2AR agonist | Dynein cargo inh | MEKK2mut PB1 HTS | MEKK3 PB1 HTS | ATG4B confirm | PLA2 ctr
Nc1ccc2c(c1)C(=O)C(=O)c1ccccc1-2 | 78* | 108 | 81* | -4.6 | 3 | 101 | 27 | 11
c1ccc2c(N3CCCCC3)nc(N3CCCCC3)nc2c1 | -5 | . | 2 | -0.76 | . | . | . | .
CCOC(=O)c1sc(-c2ccccc2)cc1NC(=O)Nc1ccccc1 | 41* | 107 | 9 | 0.62 | 0 | 115 | 83* | 37
CC(=O)c1c(C)n(-c2ccccc2)c2ccc(OCC(N)=O)cc12 | 47* | 93 | 1 | -0.02 | -7 | 101 | . | 52*
N#CCC(=O)Nc1ccc(C(=O)NCc2cccc(Cl)c2)cc1 | 53* | 90 | 12 | -0.77 | -7 | 84 | . | 71*
Cc1ccccc1/C(N)=N/OC(=O)N1c2ccccc2Sc2ccccc21 | 54* | . | 12 | 1.4 | . | . | . | 60*
O=C(CNC1CCCCCC1)Nc1ccccc1N1CCCCC1 | 46* | 107 | 7 | -0.19 | 4 | 101 | . | 53*
N#CC1=C(N)c2ccccc2CC12CCCCC2 | 9 | 97 | 1 | -0.26 | -3 | 100 | . | .
Cc1csc(NC(=O)c2cc3c(C)nn(Cc4ccccc4Cl)c3s2)n1 | 66* | 104 | 12 | 2.2 | 2 | 95 | . | 58*
O=C(Nc1ccccc1N1CCN(c2ccccc2)CC1)c1ccccc1 | 44* | 96 | -4 | -0.032 | -1 | 105 | 62* | 43
Cc1ccc(OCc2nnc(SCC(=O)c3cccs3)n2-c2ccccc2)cc1C | 62* | 96 | -1 | -0.28 | -1 | 97 | . | 78*
Cc1cc(C)c2c(C)c(C(=O)Nc3c(C)n(C)n(-c4ccccc4)c3=O)oc2c1 | 71* | 94 | 0 | 0.94 | -4 | 94 | . | 69*
CC(C)(C)c1ccc(OC(=O)c2ccccc2)cc1 | 68* | 93 | -8 | 0.46 | 12 | 110 | . | 64*
O=c1nc(-c2ccccc2)c2cc(SC(F)F)ccc2[nH]1 | -1 | 100 | -4 | . | 3 | 99 | . | .
O=C(Nc1ccc(Cl)cc1)c1ccc(S(=O)(=O)N2CCOCC2)cc1 | -6 | 100 | -8 | . | -3 | 103 | . | .
CCN(c1ccccc1)c1cc(C)nc2ncnn12 | -4 | 98 | 0 | 0.19 | 2 | 102 | . | .
Cc1cc(S(=O)(=O)N2CCN(c3c(C)cccc3C)CC2)ccc1F | 49* | 95 | 2 | 0.17 | -5 | 90 | . | 52*
COc1ccc2c(c1)C(c1ccc(C)o1)=NNC(c1ccccc1)=N2 | 42* | 100 | -4 | -0.15 | -7 | 109 | 69* | 42
O=C(NCc1cn(-c2ccccc2)nc1-c1ccccc1)c1cccc([N+](=O)[O-])c1 | 5 | 114 | -6 | 1.1 | 8 | 101 | . | .
CC1=NN(c2ccccc2)C(=O)/C1=C/c1c(O)n(-c2ccc(F)c(Cl)c2)[nH]c1=O | 55* | 116 | . | -1.5 | 14 | 103 | . | 64*
COc1ccc(CCNC(=O)C(=O)NCCC2CCCCN2S(=O)(=O)c2cccs2)cc1 (stereo not drawn) | -7 | . | -7 | . | . | . | . | .
COc1ccc(/C=N/OCC(=O)N2CCCC2)c(OC)c1 | 4 | 91 | 4 | -1.2 | -6 | 91 | . | .
O=C(c1cc(-c2ccco2)on1)N1CCc2ccccc2C1 | 46* | 80 | -6 | -1.4 | -16 | 77 | . | 58*
Cc1cc(C(=O)OCC(=O)Nc2cccc(S(N)(=O)=O)c2)c(C)o1 | -5 | . | 6 | . | . | . | . | .
